Data on 48 sequences can be found in the EternaBench riboswitch data.

The series deals with MS2 coat protein. Kind of series: apparent Kd, MS2 coat protein; higher = weaker binding; RNA-MaP array; FMN 200 µM where present. In outline:
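SNAP-549-labelled MS2 coat protein, doubled from 0.7 or 1.5 nM to 3 µM, was titrated over designs transcribed by stalled E. coli RNA polymerase on Illumina sequencing-chip clusters. Titrations were run without and then with constant ligand in 100 mM Tris-HCl pH 7.5, 80 mM KCl, 4 mM MgCl2, BSA, DTT, yeast tRNA and Tween-20. The apparent Kd is the median of filtered per-cluster fits to green signal normalised to red-channel RNA signal and control-cluster median Fmax.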

Where [1] appears, read: designed as: OFF switch for flavin mononucleotide, no ligand.
The mark [2] stands for this setting: ligand present: flavin mononucleotide, designed as: OFF switch for flavin mononucleotide.
Where [3] appears, read: designed as: ON switch for flavin mononucleotide, no ligand.
Where [4] appears, read: ligand present: flavin mononucleotide, designed as: ON switch for flavin mononucleotide.

Consider “AGGCGACAUGAGGAUCACCCAUGUGAGGAUAUCGAACUCUACUGUUGUGAGAGUAAGGCGAGAAGGCACACAGU”, for which the “apparent Kd” value was 0.0227 µM under setting [1] and 0.0253 µM under setting [2].
“UGUUUUCAUGUAGGAUAUGCUUGUCGUAGAUACGCAGAAGGACAUGAGGAUCACCCAUGUUAAUGCGACAGAGUUUAGAUUCUU”: the “apparent Kd” value runs as follows: under setting [1], 0.0175 µM; under setting [2], 0.0319 µM.
As to “CGCUCUAUAUAUUUGGCAAGAAUCAGAAGGCGUUACAUGAGGAUCACCCAUGUUUUGAAUAGUAACGAGGAUAUGAUAUGAGCG”, the “apparent Kd” value turned out to be 0.0216 µM under setting [1] and 0.025 µM under setting [2].
Consider “AUCAGCUCGUCAGGAUAUACGUCACUGCGUCAGCAGUGUGGUCAGAUCACAUGAGGAUCACCCAUGUAGAAGGGACGAGCUGAU”, for which the “apparent Kd” value under setting [1] came out at 0.0286 µM and the “apparent Kd” value under setting [2] was 0.549 µM.
With “CUUAGGUGAGGAUAUUAGUAGUAAAUGAAUAAAAUUAUUACUGAGAAGGCACAUGAGGAUCACCCAUGUUCCUC”, the “apparent Kd” value under setting [1] was determined as 0.0358 µM and the “apparent Kd” value under setting [2] came out at 0.444 µM.
Regarding “CUCAGCUCGUCAGGAUAUACGUCACUGCUUCGGCAGUGUGGUAAGAUCACAUGAGGAUCACCCAUGUAGAAGGGACGAGCUGAU”, the “apparent Kd” value by setting is: under setting [1], 0.0117 µM; under setting [2], 0.248 µM.
“UGGUACUAGGGAGGAUAUGGGAAGAUACAUGAGGAUCACCCAUGUUUCAGAAUGCCGAGAGGCAACUAGAAGGCCCUAGUACCU”: the “apparent Kd” value is 0.0597 µM under setting [3] and 0.00638 µM under setting [4].
Consider “GCGGAGAUACAGAAGGGAUAAGCCCUGGGCUAGUCAGGAUAUGUACGACGCAUCGUACAUGAGGAUCACCCAUGUAGCCGCUUG”, for which the “apparent Kd” value under setting [3] was 0.322 µM and the “apparent Kd” value under setting [4] is 0.162 µM.
For “AUCAUGUAAGGAUAUCUUACAUGUGACUUCGGUCACUGUUCAGAGAAGGUACAUGAGGAUCACCCAUGUAGAAC”, the “apparent Kd” value by setting is: under setting [1], 0.0187 µM; under setting [2], 0.0284 µM.
Consider “AAACCGUAAAUGCGGGCAUGUACACAGGAUAUCCCGUGACAUGAGGAUCACCCAUGUAACACAUUGGAGAAGGGUGUUCACGUA”, for which the “apparent Kd” value reads like this: under setting [3], 0.177 µM; under setting [4], 0.0196 µM.
For “AGUAACAGAGGAUAUACUAUUUUAUGUGUUUGUUAUUUUAAACAUGAGGAUCACCCAUGUAGAAGGCUGAAUGA”, the “apparent Kd” value was 0.0284 µM under setting [1] and 0.0291 µM under setting [2].
For the sequence “GCGAUUUUGUAAGGAUAUACACGAGUUUUAAGUGUAGAAGGUACUUACAUGAGGAUCACCCAUGUAUUAAUGAUUACUAGUCGC”, the “apparent Kd” value stood at 0.00699 µM under setting [3] and 0.00633 µM under setting [4].
The corresponding values for “UAUCUAUUUAUGGGAUUAGAAUAUGAGGAUAUCAUUUAUUUAUACAUGAGGAUCACCCAUGUUACUGAGAAGGCAUAUUUAAUA” are 0.0134 µM and 0.00747 µM.
With “UAAGACUAGCAUUGGUAUCUCCACAUGAGGAUCACCCAUGUCUAGGAUAUGAGCAGCAAAGCUGCUUAGAAGGAGACGCUAGUC”, the “apparent Kd” value is, setting by setting: under setting [1], 0.00847 µM; under setting [2], 0.0126 µM.
On to “GUAGCAUUAAUAGGAUAUUCAUACCGGAAACGGACAUGAGGAUCACCCAUGUGGCGAAAGCCUUGGGAGAAGGUAAUAUGCUAC”, for which the “apparent Kd” value by setting is: under setting [3], 0.821 µM; under setting [4], 0.24 µM.
On to “ACAUGAGGAUCACCCAUGUAUUUGUAGGAUAUACUGUAUUGUUUAUUACUCUAAUUAAUAUGUUUGUAGAAGGACAUUGCAUGA”, for which the “apparent Kd” value turned out to be 0.00839 µM under setting [1] and 0.00986 µM under setting [2].
In the case of “AAAACAUACCGAGGAUAUUCAUAUAAUAAAUAAACAUGAGGAUCACCCAUGUGGCAAAAGCCUAGGGAGAAGGCGGAAUGCUAA”, the “apparent Kd” value was 0.036 µM under setting [3] and 0.0224 µM under setting [4].
For the sequence “GCGUUACAUGAGGAUCACCCAUGUGAGGAUAUGGUUCGGUACUGUCCUGUCGCGUACUCCAGAAGGCACGUGUG”, the “apparent Kd” value under setting [1] stood at 0.0476 µM and the “apparent Kd” value under setting [2] was 0.104 µM.
Consider “AAACCACAUGAGGAUCACCCAUGUCAUAACCGUAGGGAGAAGAGAAGGGUGAGGGUGUAGCCUGCACAGGAUAUCUAGUGCCUC”, for which the “apparent Kd” value is, setting by setting: under setting [3], 0.228 µM; under setting [4], 0.174 µM.
Take “UCUAAUUAGUGAGGAUAUACAUAAUUUAUUACUGUAGAAGGCACAAACCUCAAGACAUGAGGAUCACCCAUGUGGUAUUUAGAU”: the “apparent Kd” value is, setting by setting: under setting [1], 0.158 µM; under setting [2], 0.362 µM.
For the sequence “UUCAUGUUAGGAUAUUCCGCCACAGAGAAAGUCUGUGGAAUGAAGAAGGGACAUGAGGAUCACCCAUGUUCCAA”, the “apparent Kd” value reads like this: under setting [1], 0.0151 µM; under setting [2], 0.0159 µM.
As to “CGAUAGGACAGAGGAUAUACACAUGAGGAUCACCCAUGUGAUUUCGGCGCGAAAGCGCCAAACAUGUAGAAGGCUGUCCUAUCG”, the “apparent Kd” value stood at 0.0113 µM under setting [1] and 0.00489 µM under setting [2].
As for “UUGGACGUCGUUGGAUAUGUAGGAUAUUCCUACAUGAGGAUCACCCAUGUUGACAUGGAAGAAGGACAGAAGGACGAUGUCCAU”, the “apparent Kd” value stood at 0.196 µM under setting [3] and 0.00605 µM under setting [4].
With “CUAAAAGUCGAGGAUAUGCACCGGCUUUUUGACGCAGAAGGCGACACAUGAGGAUCACCCAUGUCGGUACGCGA”, the “apparent Kd” value is 0.0122 µM under setting [1] and 0.013 µM under setting [2].
For the sequence “ACAUGAGGAUCACCCAUGUAUUACAUGGUUAAGUUUAUUAACAGAAGGCGAAAAUACCAAUUGAUCGAGGAUAUGUAAUCAAUU”, the “apparent Kd” value by setting is: under setting [1], 0.0338 µM; under setting [2], 0.0432 µM.
Turning to “GUGAGUGAUAGAGGAUAUAUAGAGAGAGAGAGAAUAGAAGGCUAAACAUACAUGAACAUGAGGAUCACCCAUGUCACCCAUGUU”, the “apparent Kd” value by setting is: under setting [3], 0.0376 µM; under setting [4], 0.0422 µM.
“AUUAUACAUGAGGAUCACCCAUGUAAUUAAUCUAGUAAGAUCUAGGAUAUCAGCUCGAAUAGAGCUGAGAAGGAGAUCACAUGU”: the “apparent Kd” value under setting [3] is 0.0536 µM and the “apparent Kd” value under setting [4] stood at 0.0207 µM.
With “CCACCCUGAGGAUAUCCACCCUCAUACAUGAGGAUCACCCAUGUUCAUCCCUGAGUACCCGGAGAAGGCAGAUUUC”, the “apparent Kd” value is, setting by setting: under setting [1], 0.0877 µM; under setting [2], 0.0579 µM.
Take “GCUGCGUACGUAGGAUAUACAUGAGGAUCACCCAUGUAACUCGGACUCUAAGCGGGUGCGCGCAUGUAGAAGGACGGGCGAGCC”: the “apparent Kd” value worked out at 0.0333 µM under setting [1] and 0.0572 µM under setting [2].
As to “ACCCGCAAACGUUGGAAUCGUAAGAGAAGGUGGACAUGAGGAUCACCCAUGUGCAUCCUGCGUUCCAAGGAUAUCUUACUGAAU”, the “apparent Kd” value stood at 0.0109 µM under setting [1] and 0.048 µM under setting [2].
The matching figures for “GCAGCUUGGCAGAAGGCCUAGGUGGCGGACCUAGGAGGAUAUGCUACAUGAGGAUCACCCAUGUGGGUGGGAGAAUCCUAGGAG”: 0.133 µM and 0.132 µM.
As to “ACUAAGAGAGGAUAUACUAACAAACCUCAAACAUACAUCAAACAUGAGGAUCACCCAUGUAGAAGGCUCAAACU”, the “apparent Kd” value under setting [1] came to 0.0305 µM and the “apparent Kd” value under setting [2] stood at 0.0316 µM.
Consider “CUCUUGGCAGGAUAUGCUCUCUUAGACAUGAGGAUCACCCAUGUGUUCAUUCUUUCUUUUGCAGAAGGGCCUUAAC”, for which the “apparent Kd” value is 0.0871 µM under setting [1] and 0.0828 µM under setting [2].
Turning to “AAAUCAGCAGGAUAUGCGAUGUUGUGCUAGAUAGCGGGACCACAUGAGGAUCACCCAUGUAGAAGGGCUGGAUA”, the “apparent Kd” value is, setting by setting: under setting [1], 0.0575 µM; under setting [2], 0.0295 µM.
On to “GUAGAGUAAGGAUAUUGUGAAUAGGAUAGAAUGGUUAGAAGCAAGAAGGUACAUGAGGAUCACCCAUGUAAUGU”, for which the “apparent Kd” value is, setting by setting: under setting [1], 0.0225 µM; under setting [2], 0.0236 µM.
In the case of “UUUAUUUUUACAGGAUAUCAUCUAUUUAACUCAUGCACAUGUUUACAUGAGGAUCACCCAUGUUUUGAGAAGGGUAUUGAAACA”, the “apparent Kd” value is, setting by setting: under setting [3], 0.246 µM; under setting [4], 0.259 µM.
Take “GUACAGUAGUGAGGAUAUACGAGAUCGAUAGAUCGGCGAUCCAAUAAUACAUGAGGAUCACCCAUGUAGAAGGCACUUCUGUAC”: the “apparent Kd” value came out at 0.00769 µM under setting [1] and 0.113 µM under setting [2].
In the case of “UUAUUUAGUGUGAGGAUAUGCUGGUCCUUGGAUCAGCAGAAGGCACAUGAGGAUCACCCAUGUAAUAUAUUAAU”, the “apparent Kd” value stood at 0.091 µM under setting [1] and 0.305 µM under setting [2].
Take “GGAUCGAGUGUGAGGAUAUACCUAUGGAUACAUAGGUAGAAGGCACAUGAGGAUCACCCAUGUGUUCCCGGUCC”: the “apparent Kd” value is, setting by setting: under setting [1], 0.0434 µM; under setting [2], 0.368 µM.
Consider “AGCAUGCUUGGGUAACCUGGCACAUGAGGAUCACCCAUGUGACAGGAUAUCGACGUAGAUGACGACGAGAAGGGUCUGAUGGGU”, for which the “apparent Kd” value is, setting by setting: under setting [1], 0.00761 µM; under setting [2], 0.0123 µM.
With “GGACAUUUACAGAAGGGCAAGUUGGAUCGCGGAUAACGCGAUCCGACUUGCAGGAUAUGUUGAACAUGAGGAUCACCCAUGUCC”, the “apparent Kd” value by setting is: under setting [3], 0.012 µM; under setting [4], 0.0098 µM.
With “GCCGAAAGUGUGAGGAUAUACCUAUGGAUACAUAGGUAGAAGGCACAUGAGGAUCACCCAUGUGUUUCAACGGC”, the “apparent Kd” value by setting is: under setting [1], 0.0193 µM; under setting [2], 0.0716 µM.
Turning to “AGUCGGUUCUUUUAACAUGAGGAUCACCCAUGUAUUUGCAACUAGGAUAUCGAUAAUUAUUUCGUCGAGAAGGAGUAUACAUAA”, the “apparent Kd” value runs as follows: under setting [1], 0.0242 µM; under setting [2], 0.0385 µM.
The matching figures for “AAAUAAACUACCAUAAUAUCCUCACAUGAGGAUCACCCAUGUCAGGAUAUUUGUCCUAAAAGGACAGAGAAGGGACGUGGUAGA”: 0.00543 µM and 0.0111 µM.
With “AGACGGAGCAGAGGAUAUACAUGAGGAUCACCCAUGUAAAUGAAAGAUAGCAGCAAAGCUGCAAUGUAGAAGGCUGCUCCGUCA”, the “apparent Kd” value was 0.0292 µM under setting [1] and 0.0838 µM under setting [2].
In the case of “AAUAUGAGCUGGAAUAAACUCAAAACAUGAGGAUCACCCAUGUAGGAUAUCAGCACGAUAAGUGCUGAGAAGGACAACCAGCUC”, the “apparent Kd” value is, setting by setting: under setting [1], 0.0138 µM; under setting [2], 0.0155 µM.
The matching figures for “CGAUGACAAAGUCAUCGAAUACGAACAUGAGGAUCACCCAUGUAGGAUAUGCUACUCAAAGAGUAGCAGAAGGACAUGUGUCUU”: 0.0314 µM and 0.154 µM.
Take “CGCUGUCACGCAGGAUAUGCAUUGGAUUACAAUGCAGAAGGGCGAUCACAUGAGGAUCACCCAUGUGUAGACAGUGAAUAAGAG”: the “apparent Kd” value is 0.611 µM under setting [3] and 0.0496 µM under setting [4].

For orientation: apparent Kd means the concentration giving half-maximal binding under the conditions of the assay.
